Measured values: ChEMBL document CHEMBL2331513, “Trisubstituted Sulfonamides: a New Chemotype for Development of Potent and Selective CB2 Receptor Inverse Agonists” (ACS Med Chem Lett, 2013)
Active and inactive are the calls of the source. The rule behind the calls is not given here.

Experiments:
[1] = target: T1, Cannabinoid receptor 2 (Homo sapiens, UniProt P34972); test: Displacement of [3H]CP-55940 from human CB2 receptor expressed in CHO cell membranes after 1 hr by scintillation counting analysis
[2] = target: Cannabinoid receptor 1 (Homo sapiens, UniProt P21554); test: biochemical; assay type: cell-based, CHO
[3] = target: T1, Cannabinoid receptor 2; test: Inverse agonist activity at human CB2 receptor expressed in CHO cell membranes assessed as inhibition of forskolin-stimulated cAMP production after 45 mins by TR-FRET assay; assay type: functional, cell-based
Outline: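 Functional cAMP readout by LANCE signal in CHO cells stably transfected with human CB2, tested across a concentration range; EC50 from concentration–response; means ± SEM of one representative experiment of two or more, run in duplicate or triplicate.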

[4] = species: Homo sapiens; test: Selectivity ratio of Ki for human CB1 receptor to Ki for human CB2 receptor
Outline: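 Ki at CB1 and CB2 each determined by [3H]CP-55,940 competition binding; selectivity index computed as Ki(CB1)/Ki(CB2).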

[5] = target: T1, Cannabinoid receptor 2; test: Binding affinity to CB2 receptor (unknown origin)
Outline: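 Radioligand competition binding at CB2 using [3H]CP-55,940 as the labelled ligand; Ki derived from displacement; means ± SEM of at least three experiments, each run in duplicate.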

[6] = species: Mus musculus; test: Inhibition of RANKL/MCSF-induced osteoclastogenesis in C57BL/6 mouse BM-MNC after 7 days by TRAP staining-based inverted microscopic analysis; assay type: functional
Outline: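 Mouse bone marrow mononuclear cells driven to osteoclasts with mouse RANKL plus M-CSF, compound or vehicle control added; osteoclast formation scored; triplicate, means ± SD.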

[7] = Inhibition of RANKL/MCSF-induced osteoclastogenesis in C57BL/6 mouse BM-MNC at 1 uM after 7 days by TRAP staining-based inverted microscopic analysis relative to control; assay type: functional; design: scale not given: the % may be the effect or the level left
Outline: (§1)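 Osteoclast formation assay using mouse bone marrow mononuclear cells stimulated with mouse RANKL plus M-CSF. Compounds were tested at 0.1, 1 and 5 μM, and inhibition was calculated relative to vehicle control. All experiments were run in triplicate and reported as mean ± standard deviation.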

[8] = Inhibition of RANKL/MCSF-induced osteoclastogenesis in C57BL/6 mouse BM-MNC at 0.1 uM after 7 days by TRAP staining-based inverted microscopic analysis relative to control; assay type: functional; design: scale not given: the % may be the effect or the level left; outline: as §1
[9] = tested on: PBMC; test: Cytotoxicity against human PBMC at 5 uM after 72 hrs by trypan blue assay; assay type: cell-based
[10] = Inhibition of RANKL/MCSF-induced osteoclastogenesis in C57BL/6 mouse BM-MNC at 5 uM after 7 days by TRAP staining-based inverted microscopic analysis relative to control; assay type: functional; design: scale not given: the % may be the effect or the level left; outline: as §1

Sequence of Cannabinoid receptor 1 (P21554 whole entry): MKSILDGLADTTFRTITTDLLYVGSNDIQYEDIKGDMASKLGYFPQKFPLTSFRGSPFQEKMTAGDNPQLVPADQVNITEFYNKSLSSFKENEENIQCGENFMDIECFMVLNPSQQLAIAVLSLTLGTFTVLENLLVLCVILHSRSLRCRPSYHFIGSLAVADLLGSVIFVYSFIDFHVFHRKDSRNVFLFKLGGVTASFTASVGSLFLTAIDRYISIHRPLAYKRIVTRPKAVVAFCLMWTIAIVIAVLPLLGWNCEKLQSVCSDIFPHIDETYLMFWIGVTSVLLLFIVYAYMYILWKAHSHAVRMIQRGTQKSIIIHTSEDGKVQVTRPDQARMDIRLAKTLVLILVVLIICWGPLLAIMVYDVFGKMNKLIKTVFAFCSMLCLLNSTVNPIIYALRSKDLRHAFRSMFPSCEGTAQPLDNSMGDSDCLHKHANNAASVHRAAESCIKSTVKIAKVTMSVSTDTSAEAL
T1 sequence (P34972 whole entry): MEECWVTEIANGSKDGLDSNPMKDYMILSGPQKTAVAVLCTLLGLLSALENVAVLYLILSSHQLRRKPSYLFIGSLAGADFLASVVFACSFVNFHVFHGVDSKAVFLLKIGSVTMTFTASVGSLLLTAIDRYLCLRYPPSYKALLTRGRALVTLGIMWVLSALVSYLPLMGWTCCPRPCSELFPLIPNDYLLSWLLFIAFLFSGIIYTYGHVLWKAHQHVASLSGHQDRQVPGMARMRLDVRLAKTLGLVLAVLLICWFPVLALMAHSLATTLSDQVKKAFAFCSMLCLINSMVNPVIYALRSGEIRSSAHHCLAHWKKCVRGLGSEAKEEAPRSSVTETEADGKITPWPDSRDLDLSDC

Ki [1] [nM] | Ki [2] [nM] | Ratio Ki [4] | SMILES | other results
32 | 590 | 18 | COc1ccc(S(=O)(=O)N(Cc2ccc(N3CCCCC3)cc2)c2ccccc2)cc1 | EC50 [3]: 49 nM
30 | 2000 | 66 | CCN(CC)c1ccc(CN(c2ccccc2)S(=O)(=O)c2ccc(C(C)C)cc2)cc1 | 
18 | 210 | 12 | CCN(CC)c1ccc(CN(C2CCCCC2)S(=O)(=O)c2ccc(C)cc2)cc1 | 
9.5 | 570 | 60 | CCN(CC)c1ccc(CN(Cc2ccco2)S(=O)(=O)c2ccc(C)cc2)cc1 | 
71 | 520 | 7 | CCN(CC)c1ccc(CN(Cc2ccccc2)S(=O)(=O)c2ccc(C(C)C)cc2)cc1 | 
94 |  |  | CCN(CC)c1ccc(CN(Cc2ccccc2)S(=O)(=O)c2ccc(OC(C)C)cc2)cc1 | 
166 |  |  | CCN(CC)c1ccc(CN(Cc2ccccc2)S(=O)(=O)c2ccc(-c3ccccc3)cc2)cc1 | 
310 |  |  | Cc1ccc(S(=O)(=O)N(Cc2ccc(N3CCCCC3)cc2)c2ccccc2)cc1 | 
390 |  |  | CCN(CC)c1ccc(CN(Cc2ccc(Cl)c(Cl)c2)S(=O)(=O)c2ccc(C)cc2)cc1 | 
66 | 1250 | 19 | C=CCN(Cc1ccc(N(CC)CC)cc1)S(=O)(=O)c1ccc(C)cc1 | 
230 |  |  | Cc1ccc(S(=O)(=O)N(Cc2ccccc2)Cc2ccc(C(C)C)cc2)cc1 | 
190 |  |  | CCN(CC)c1ccc(CN(Cc2ccccc2)S(=O)(=O)c2ccc3ccccc3c2)cc1 | 
150 |  |  | CCN(CC)c1ccc(CN(Cc2ccccc2)Cc2ccccc2)cc1 | 
46 | 690 | 15 | CCN(CC)c1ccc(CN(Cc2ccccc2)S(=O)(=O)c2ccc(OC)cc2)cc1 | 
34 | 560 | 16 | CCN(CC)c1ccc(CN(CC2CCCCC2)S(=O)(=O)c2ccc(C)cc2)cc1 | 
140 |  |  | O=S(=O)(c1ccc(Cl)cc1)N(Cc1ccc(N2CCCCC2)cc1)c1ccccc1 | 
680 |  |  | Cc1ccc(S(=O)(=O)N(Cc2ccccc2)Cc2ccc(N(C)C)cc2)cc1 | 
36 | 500 | 14 | CCN(CC)c1ccc(CN(C2CCCC2)S(=O)(=O)c2ccc(C)cc2)cc1 | 
31 | 1300 | 42 | CCN(CC)c1ccc(CN(Cc2ccco2)S(=O)(=O)c2ccc(C(C)C)cc2)cc1 | 
20 | 840 | 42 | CCN(CC)c1ccc(CN(Cc2ccco2)S(=O)(=O)c2ccc(OC)cc2)cc1 | 
170 |  |  | CCN(CC)c1ccc(CN(Cc2ccccc2)S(=O)(=O)c2ccccc2)cc1 | 
14 | 340 | 24 | CCN(CC)c1ccc(CN(c2ncc(C)s2)S(=O)(=O)c2ccc(C)cc2)cc1 | 
540 |  |  | CCN(CC)c1ccc(CN(Cc2ccc(N(CC)CC)cc2)S(=O)(=O)c2ccc(C)cc2)cc1 | 
577 |  |  | CCN(CC)c1ccc(CN(Cc2ccccc2)S(=O)(=O)c2ccc(OC(F)(F)F)cc2)cc1 | 
262 |  |  | CCN(CC)c1ccc(CN(Cc2ccccc2)S(=O)(=O)Cc2ccccc2)cc1 | 

Continued, compound first:

SMILES | Ki [1] [nM] | Ki [2] [nM] | Ratio Ki [4] | other results
CCN(CC)c1ccc(CN(Cc2ccc(Cl)cc2)S(=O)(=O)c2ccc(C)cc2)cc1 | 210 |  |  | 
CCN(CC)c1ccc(CN(Cc2ccccc2)S(=O)(=O)c2ccc(NC(C)=O)cc2)cc1 | 470 |  |  | 
CCN(CC)c1ccc(CN(C2CCCCC2)S(=O)(=O)c2ccc(OC)cc2)cc1 | 75 | 660 | 9 | 
Cc1ccc(S(=O)(=O)N(Cc2ccccc2)Cc2ccc(N(CCCl)CCCl)cc2)cc1 | 166 |  |  | 
CCN(CC)c1ccc(CN(Cc2cccs2)S(=O)(=O)c2ccc(C)cc2)cc1 | 14 | 610 | 44 | 
CCN(CC)c1ccc(CN(C2CCCCC2)S(=O)(=O)c2ccc(C(C)C)cc2)cc1 | 55 | 1400 | 25 | 
CCN(CC)c1ccc(CNS(=O)(=O)c2ccc(C)cc2)cc1 | 3600 |  |  | 
Cc1ccc(S(=O)(=O)N(Cc2ccccc2)Cc2ccc(OC(C)C)cc2)cc1 | 174 |  |  | 
Cc1ccc(S(=O)(=O)N(CCc2ccccc2)Cc2ccccc2)cc1 |  |  |  | Ki [5]: 750 nM
CCN(CC)c1ccc(CN(Cc2ccccc2)S(=O)(=O)c2ccc(C)cc2)cc1 | 53 | 2300 | 43 | 
CCN(CC)c1ccc(CN(Cc2ccccc2)S(=O)(=O)c2ccc(F)cc2)cc1 | 102 | 930 | 9 | 
CCCCc1ccc(CN(Cc2ccccc2)S(=O)(=O)c2ccc(C)cc2)cc1 | 280 |  |  | 
CCN(CC)c1ccc(CN(Cc2ccc(F)cc2)S(=O)(=O)c2ccc(C)cc2)cc1 | 120 | 2250 | 20 | 
CCN(CC)c1ccc(CN(c2ccccc2)S(=O)(=O)c2ccc(OC)cc2)cc1 | 5.4 | 500 | 92 | EC50 [3]: 2.5 nM; Activity [6]: Active
CCN(CC)c1ccc(CN(c2ncc(C)s2)S(=O)(=O)c2ccc(OC)cc2)cc1 | 4 | 600 | 120 | EC50 [3]: 73 nM; Activity [6]: Active
CCCc1ccc(CN(Cc2ccccc2)S(=O)(=O)c2ccc(C)cc2)cc1 | 130 |  |  | 
CCOc1ccc(CN(Cc2ccccc2)S(=O)(=O)c2ccc(C)cc2)cc1 | 230 |  |  | 
CCN(CC)c1ccc(CN(c2ccccc2)S(=O)(=O)c2ccc(C)cc2)cc1 | 5.5 | 81 | 15 | Activity [7]: 83%; Activity [8]: 55%; EC50 [3]: 8.2 nM; Activity [9]: Non-toxic; Activity [10]: 99.7%
C=CCc1ccc(CN(Cc2ccccc2)S(=O)(=O)c2ccc(C)cc2)cc1 | 130 |  |  | 
CCN(CC)c1ccc(CN(CCc2ccccc2)S(=O)(=O)c2ccc(C)cc2)cc1 | 120 |  |  | 
Cc1ccc(S(=O)(=O)N(Cc2ccccc2)Cc2ccc(N3CCCCC3)cc2)cc1 | 44 | 1300 | 28 | 
CCN(CC)c1ccc(CN(Cc2ccccc2)S(=O)(=O)c2ccc(Cl)cc2)cc1 | 73 | 430 | 6 | 
